NR2E3 ag-1: inhibitors of NR2E3-RetCOR corepressor binding, primary screen, NR2E3 agonist project, biochemical, TR-FRET, GST-NR2E3, biotin-RetCOR | AID 2300, 2010 | inhibition of corepressor binding, % at 4.78 µM | 1536-well | 0.12% of 320,000 active;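 active means percent inhibition above the cutoff of mean plus 3 SD of all tested compounds, set per screening campaign, cut at about 20% in these data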;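 further: 0% = DMSO wells and 100% = biotin wells as full block of FRET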
Target sequence (Q9Y5X4 whole entry, looked up): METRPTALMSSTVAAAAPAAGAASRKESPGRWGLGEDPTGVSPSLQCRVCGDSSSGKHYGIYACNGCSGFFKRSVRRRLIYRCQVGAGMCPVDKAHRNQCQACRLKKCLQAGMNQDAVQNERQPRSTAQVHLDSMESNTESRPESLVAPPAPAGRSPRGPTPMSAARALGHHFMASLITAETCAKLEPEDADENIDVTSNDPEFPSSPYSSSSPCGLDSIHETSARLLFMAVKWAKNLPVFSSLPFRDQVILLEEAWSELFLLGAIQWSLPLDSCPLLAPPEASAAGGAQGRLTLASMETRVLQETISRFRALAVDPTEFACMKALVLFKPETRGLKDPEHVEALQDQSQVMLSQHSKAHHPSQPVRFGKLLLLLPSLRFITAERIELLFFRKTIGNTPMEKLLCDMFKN
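Material: NR2E3–RetCOR corepressor complex / Incubation: Compound–protein incubation for 5 h at 4 °C / Dosing: compound at 4.8 µM, single dose / Detection: time-resolved FRET / Benchmarks: high control biotin, low control 0.6% DMSO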
SMARCA2 act: SMARCA2 (BRM) function activators, primary screen, cell-based, luminescence, high throughput; 1% of 370,000 active; activation, % at 9.1 µM; AID 652017, 2013; MG213 cells, MMTV-luciferase reporter, dexamethasone, overnight; in the data active means activation above about 7.8%;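 further: 0% = vehicle wells and 100% = reference activator wells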
GalR3 antag: GalR3 antagonists in HEK293 cells, primary screen, cell-based, fluorescence readout; AID 651719, 2012; 0.44% of 360,000 active; HEK293 GalR3-CNG cAMP membrane potential fluorescence; galR3 body fused to GalR1 C-terminus; Galanin receptor type 3 (Homo sapiens), O60755; inhibition, % at 3 µM;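 active means inhibition above the screen-wide average plus 3 SD, cut at about 13% in these data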;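 further: forskolin and galanin both at EC90 stimulate the cells; cAMP rise reported by CNG channel membrane potential dye signal; 0% = forskolin plus galanin with DMSO and 100% = forskolin alone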
Target sequence (O60755 1-299 limits assumed): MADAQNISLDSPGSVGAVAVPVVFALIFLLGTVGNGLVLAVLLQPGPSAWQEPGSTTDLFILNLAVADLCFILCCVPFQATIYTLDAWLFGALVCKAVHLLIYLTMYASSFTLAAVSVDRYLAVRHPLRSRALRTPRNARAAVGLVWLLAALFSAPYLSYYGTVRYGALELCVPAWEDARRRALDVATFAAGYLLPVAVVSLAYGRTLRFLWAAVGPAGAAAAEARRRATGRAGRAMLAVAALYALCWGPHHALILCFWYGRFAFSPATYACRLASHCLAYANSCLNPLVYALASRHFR
COUP-TFII inh: NR2F2 transcriptional activity inhibitors, primary screen, cell-based, luciferase reporter, HEK293T, luminescence; AID 686940, 2013; 0.7% of 370,000 active; HEK293T NGFI-A luciferase reporter; inhibition, % at 8.6 µM; COUP transcription factor 2 (Homo sapiens), P24468;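 active means inhibition above a per-plate cutoff, mean inhibition of test wells between control levels plus 3 SD, cut at about 38% in these data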;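 further: cells cotransfected with COUP-TFII expression vector driving the NGFI-A reporter; 0% = median of COUP-TF2 test wells and 100% = reporter-only cells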
NR2E3 ag-2: NR2E3 agonists in two-hybrid cells, primary screen, cell-based, luminescence, CHO-S, Gal4-NCOR/VP16-NR2E3. Photoreceptor-specific nuclear receptor (Homo sapiens), Q9Y5X4. inhibition of corepressor binding, % at 3.98 µM. 0.35% of 360,000 active. luciferase;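 active means inhibition above the mean of all tested compounds plus 3 SD, cut at about 70% in these data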;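 further: 0% = DMSO with NR2E3 transfected cells and 100% = cells lacking NR2E3 construct; higher means lower luciferase signal from less NR2E3 corepressor binding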
Gal4-VP16 ctr: Gal4-VP16 luciferase reporter inhibitors, counter-screen for COUP-TFII antagonist project, cell-based, luminescence, HEK293; shares compounds with COUP-TFII inh; inhibition, % at 8.5 µM; 25% of 2,500 active; AID 687007, 2013; in the data active means inhibition above about 13%
NR2F2 inh conf: NR2F2 transcriptional activity inhibitors, confirmation, cell-based, luciferase reporter, HEK293, triplicate. 45% of 2,500 active. AID 687008, 2013. HEK293 NGFI-A luciferase reporter, luminescence. shares compounds with COUP-TFII inh. inhibition, % at 8.5 µM;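 active means mean inhibition over three repeats above a set limit taken from the earlier primary screen, cut at about 38% in these data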;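 further: 100% = cells given the luciferase reporter alone without the COUP-TF2 vector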
Active calls of the source: *; nt = no result given. Hits are enriched below; roughly 2.2% of the tested compounds scored in any of these assays.

SMILES | NR2E3 ag-1 | SMARCA2 act | GalR3 antag | COUP-TFII inh | NR2E3 ag-2 | Gal4-VP16 ctr | NR2F2 inh conf
O=C(O)CCCCCN1C(=O)CSC1=S | 2.2 | -0.5 | 4.4 | 45.5* | 26.1 | 4.6 | 3.8
O=C(CNC(=O)c1ccccc1F)OCc1nc2ccccc2s1 | 1.8 | 6.1 | 4.9 | -2.8 | -27.5 | nt | nt
O=C(c1ccco1)N1CCN=C1SCc1ccc(F)cc1 | 2.4 | -0.5 | -1.6 | 57.6* | -13.8 | -4.6 | 0.6
CC(C)CN1C(=O)C[C@@]2(C(=O)N(C)c3ccc(NC(=O)C(F)(F)F)cc32)C1c1ccccc1 (stereo partly drawn) | nt | 0.1 | nt | 2.8 | nt | nt | nt
COc1ccc(-c2cn[nH]c2-c2ccc(OCc3ccc([N+](=O)[O-])cc3)cc2O)cc1OC | 2.3 | -5.6 | 0.0 | 38.0* | 3.3 | -7.1 | 24.8
COc1cc(C)ccc1OCCOc1ccccc1Cl | 5.5 | 2.4 | 2.6 | -32.2 | -83.4 | nt | nt
CCc1cccc(NC(=O)Cc2ccc(OC)c(OC)c2)c1 | 0.1 | -5.3 | 1.3 | 39.5* | -4.6 | 11.7 | 32.0
O=C(N/N=C/c1ccc(F)cc1)c1ccncc1 | 0.1 | 3.9 | -9.9 | 5.2 | -6.6 | nt | nt
O=C(CSc1nc2ncccc2[nH]1)N1CCOCC1 | nt | -1.4 | nt | -0.3 | nt | nt | nt
C#CC[N+](C)(C)CCCCCCCCCC | 2.1 | -7.6 | -2.1 | 46.7* | 6.3 | -2.3 | 17.9
CCCC1CCC2(CCC(=O)N2CCSc2ccccc2)CC1 (stereo not drawn) | nt | 0.8 | nt | -8.2 | nt | nt | nt
CC1=CC(=O)C(C(C)C)=C/C1=N\OS(=O)(=O)c1ccccc1 | nt | nt | nt | 81.9* | nt | 6.3 | 13.3
CCN(c1ccc(NC(=O)c2ccc(N3CCCC3=O)cc2)cc1)C(C)C | -2.6 | -4.4 | -3.3 | 48.6* | -3.2 | -8.7 | 17.9
CCOc1cc(/C=N/Nc2nnc(C)n2N)ccc1O | -1.0 | -8.3 | -7.0 | 48.6* | -13.7 | 4.8 | 9.1
c1cncc(CNc2ncnc3ccc(-c4ccoc4)cc23)c1 | 0.7 | -3.3 | -2.5 | 38.0* | -64.5 | 6.5 | 17.0
Cc1cccc(-n2ncc3c2CCCC3NC(=O)CN2CCOC2=O)c1C (stereo not drawn) | -2.6 | -0.8 | 10.7 | -15.3 | -3.2 | nt | nt
CCN(CC)S(=O)(=O)c1cc(NC(=O)C2CC(=O)N(Cc3ccccc3)C2)ccc1Cl (stereo not drawn) | 0.1 | -3.2 | -4.6 | 53.1* | 8.4 | 1.1 | 25.1
CCN(CC)S(=O)(=O)c1cc(NC(=O)C(=O)c2c(-c3ccccc3)cc3ccccn23)ccc1C | -0.3 | -3.0 | -5.4 | 39.4* | 18.4 | 11.7 | 18.3
Cc1ccccc1C(=O)NC1CCCCN(Cc2cccc(Cl)c2)C1=O (stereo not drawn) | nt | -2.0 | nt | 22.4 | nt | nt | nt
CCOC(=O)C1(Cc2ccc(OC)cc2)CCN(S(C)(=O)=O)CC1 | -2.1 | 1.3 | -8.2 | 0.8 | -31.2 | nt | nt
Cc1cc(C)c2c(N)c(C(=O)Nc3ncc(C)s3)sc2n1 | 0.7 | -6.2 | 8.0 | 74.0* | 43.0 | 35.3* | 67.4*
COc1cccc(N2CCN(C(=O)CSc3nc4ncccc4[nH]3)CC2)c1 | nt | -4.3 | nt | 3.2 | nt | nt | nt
Cc1ccc(NC(=O)c2cccnc2)cc1S(=O)(=O)N1CCOCC1 | 1.1 | -1.1 | 2.2 | -4.6 | -15.5 | nt | nt
O=C(NCCCN1CCN(c2ccc(F)cc2)CC1)NCc1ccccc1 | nt | -5.3 | nt | 13.5 | nt | nt | nt
CCCC/C=C1/[C@H](CC)N(C)C2=N[C@@H](c3ccccc3)CC(=O)N21 | nt | nt | nt | -9.2 | nt | nt | nt
SMILES | NR2E3 ag-1 | SMARCA2 act | GalR3 antag | COUP-TFII inh | NR2E3 ag-2 | Gal4-VP16 ctr | NR2F2 inh conf
CCOC(=O)c1cnc2c(OC)cccc2c1N1CC(C)CC(C)C1 (stereo not drawn) | 2.6 | -0.5 | -6.1 | 39.6* | -6.8 | -6.7 | 7.1
O=C(Nc1cc(S(=O)(=O)N2CCCCC2)ccc1O)c1ccccc1NS(=O)(=O)c1ccc(F)cc1 | -1.9 | -2.4 | -5.6 | -8.1 | 21.1 | nt | nt
COc1ccccc1-c1cc2nc(-c3ccccc3)cc(N3CCN(C(=O)c4ccoc4)CC3)n2n1 | nt | -4.5 | -6.5 | 87.4* | -15.1 | 9.9 | 60.2*
CC1(C)CC(N2CCOCC2)=CC(=[N+]2CCOCC2)C1 | 3.7 | 2.0 | -5.9 | -14.3 | -6.8 | nt | nt
O=C(NCCc1c[nH]c2ccccc12)OCc1cn(Cc2ccccc2Cl)nn1 | nt | -0.7 | nt | 1.3 | nt | nt | nt
COc1ccccc1-c1cc2nc(-c3ccccc3)cc(N3CCN(C(=O)c4ccco4)CC3)n2n1 | nt | -9.9 | -6.5 | 93.6* | -6.3 | 12.6 | 76.0*
CC[n+]1ccc(/C=C/c2ccc(N(C)C)cc2)c2ccccc21 | nt | -7.4 | 2.9 | 78.4* | 36.7 | 33.7* | 88.4*
COc1ccccc1N1CCN(C(=O)CSc2nnc3n2C(C)(C)Cc2ccccc2-3)CC1 | -0.9 | -4.0 | -7.9 | 63.2* | 3.7 | 4.2 | 44.6*
C=CCc1c(OC(C)=O)c2ccccc2n(C)c1=O | 4.0 | -0.3 | -1.7 | 39.8* | -25.1 | -9.0 | 30.9
CN=C1S/C(=C\c2cc(C)n(-c3ccccc3F)c2C)C(=O)N1C | -0.9 | -5.0 | -1.1 | 49.7* | 42.4 | -67.9 | 30.3
CC1CC(C)CN(c2nc(NCc3ccco3)nc(N)c2[N+](=O)[O-])C1 (stereo not drawn) | -0.1 | -3.1 | -10.7 | -4.9 | -9.2 | nt | nt
C=CC[n+]1c(-c2ccc(Cl)cc2Cl)csc1Nc1c(C)n(C)n(-c2ccccc2)c1=O | -0.5 | -6.9 | -4.7 | 45.7* | 43.2 | 4.2 | 40.5*
CCOc1cccc(/C=N\NC(=O)Cc2cccs2)c1O | nt | -4.4 | nt | -40.2 | nt | nt | nt
CCCN(CCC)C1=CC(=[N+]2CCCC2)CC(C)(C)C1 | -3.6 | -3.9 | 24.2* | 52.6* | 7.5 | 10.7 | 42.9*
COc1ccc(CN2CCC(CNC(=O)NC3CCC(C)CC3)CC2)cc1 (stereo not drawn) | nt | -1.1 | nt | -7.8 | nt | nt | nt
COc1cc(C=Nc2c(C)cc(C)cc2C)ccc1OC(C)=O | -1.1 | 1.4 | -6.6 | 49.7* | -10.3 | 7.4 | 6.1
COC(=O)[C@H](C(C)C)N(Cc1cn(Cc2ccc(C)cc2)nn1)S(=O)(=O)c1ccc(F)cc1Br | nt | -5.5 | nt | 17.5 | nt | nt | nt

Assay outcomes deposited in PubChem BioAssay by The Scripps Research Institute Molecular Screening Center.
